Consider 53 compounds from ChEMBL document CHEMBL1122794, “[(Arylcarbonyl)oxy]propanolamines. 1. Novel beta-blockers with ultrashort duration of action” (J Med Chem, 1984).

Data set [1] can be described thus: T1/2 in canine blood. The format is ADME, […], Canis lupus familiaris. To be noted: dog. In short, it runs like this: (§1)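 1 mL of solution containing 50 µg of compound was added to 1 mL of dog or human whole blood, or to 1 mL of 33% (w/v) canine liver homogenate. They were assayed by HPLC on a phenyl column with 60% acetonitrile/40% 0.05 M sodium phosphate (pH 6.6) and UV detection. Half-life was read graphically from concentration versus time.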

Data set [2] can be described thus: Time in which 1/2 of the initial amount disappeared in human blood. The format is ADME, organism-based. The procedure, abridged: as §1
Data set [3] concerns the target T1, Adrenergic receptor beta (Homo sapiens, UniProt P08588+P07550+P13945). Description: In Vitro inhibition of the beta adrenergic receptor in guinea pig atria. The format is tissue-based, Cavia porcellus. To be noted: target entry is the homologue from another species.
Data set [4] deals with T1, Adrenergic receptor beta. The data set can be described thus: In vitro blocking of beta adrenergic receptor in guinea pig trachea. To be noted: target entry is the homologue from another species. The format is tissue-based, Cavia porcellus.
The nature of data set [5]: Selectivity determined by expression 10[pA2(atria) - pA2 (trachea)] in guinea pig. The format is functional, Cavia porcellus.
A short description of data set [6]: t1/2 in canine liver. The format is ADME, Canis lupus familiaris. Conditions: dog.
The species named for data set [7] is Canis familiaris. Description: Percent inhibition of isoproterenol induced tachycardia at a dose of 7 microg (3-h infusion period). The format is functional, Canis lupus familiaris.
The species named for data set [8] is Canis familiaris. Description: Time taken for 80% recovery at a dose of 7 microg (3-h infusion period). The format is functional, organism-based. To be noted: Canis lupus familiaris. In short, it runs like this: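 After the infusion ended, the time to 80% recovery of the blockade was recorded as duration of action. The listed dose is the average amount infused per minute over the 3-h period, in µg/(kg min).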

Data set [9] in a line: Stability at pH 7.4 and 37 degree Celsius (after 18 h). The format is physicochemical. Conditions: buffer. The procedure, abridged: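 Chemical stability was tested in pH 7.4 buffer at 37 °C. The percentage of parent compound remaining after 18 h of incubation was recorded.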
The target in data set [10] is Beta-2 adrenergic receptor (Cavia porcellus) (UniProt Q8K4Z4). Description: In Vitro evaluation for […] selectivity in guinea pig. In short, it runs like this:
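Selectivity index calculated as 10^[pA2(atria) − pA2(trachea)] from pA2 values measured in isolated guinea pig atria and trachea. A minus sign denotes β2 selectivity.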

The source made the active and inactive calls. No cut-off for these calls is given here.

Beta-2 adrenergic receptor (Cavia porcellus), sequence (Q8K4Z4 whole entry, looked up): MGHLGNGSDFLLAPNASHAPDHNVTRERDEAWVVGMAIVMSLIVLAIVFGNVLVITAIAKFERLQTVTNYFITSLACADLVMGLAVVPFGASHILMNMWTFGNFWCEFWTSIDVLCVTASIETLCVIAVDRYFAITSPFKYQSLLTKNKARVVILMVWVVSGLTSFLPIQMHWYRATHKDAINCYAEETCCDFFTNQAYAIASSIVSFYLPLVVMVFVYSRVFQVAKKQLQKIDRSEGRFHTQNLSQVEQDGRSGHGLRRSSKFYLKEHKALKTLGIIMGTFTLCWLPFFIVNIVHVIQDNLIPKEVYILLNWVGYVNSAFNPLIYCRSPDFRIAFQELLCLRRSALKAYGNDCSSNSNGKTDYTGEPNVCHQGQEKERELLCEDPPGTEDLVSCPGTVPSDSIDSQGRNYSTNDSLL

Consider `CC(C)(C)NCC(O)COC(=O)C(c1ccccc1)c1ccccc1` (stereo not given), for which the half-life in data set [1] is above 180 min; in data set [2], 120 min. The pA2 in [3] is on record as below 5.5.
Taken in the same sequence, the figures for `CC(C)(C)NCC(O)COC(=O)CCc1ccccc1` (stereo not given) were below 2.5 min, 71 min and below 6.
As for `Cc1cccc(C(=O)OCC(O)CNC(C)(C)C)c1` (stereo not given), the pA2 came out at 7 in data set [3] and 7.3 in data set [4]. Also, in [5], the Selectivity was -2.
As to `CC(=O)NCC(C)NCC(O)COC(=O)c1ccccc1F` (stereo not given), the pA2 in [3] is recorded as below 6.3.
With `CC(C)(C)NCC(O)COC(=O)c1cccc(O)c1` (stereo not given), the half-life in data set [1] was determined as 119 min; in data set [6], 62 min. The pA2 was found to be 7.4 in data set [3] and 7.6 in data set [4]. The Inhibition in data set [7] is recorded as 56%. In addition, in data set [8], the Recovery time worked out at 25 min. Moreover, the Selectivity in data set [5] was -2.
`CCCOc1ccc(C(=O)OCC(O)CNC(C)(C)C)cc1` (stereo not given) registered a pA2 in data set [3] of 5.4.
The same measure, in the same setting: the figure for `CC(C)(C)NCC(O)COC(=O)C1c2ccccc2-c2ccccc21` (stereo not given) is below 6.
Regarding `CC(C)NCC(O)COc1ccccc1` (stereo not given), the pA2 in data set [3] was 8; in data set [4] it was 7.4. In [5], the Selectivity was determined as 4.
The matching figures for `Cc1cccc(C(=O)OCC(O)CNC(C)C)c1` (stereo not given): 6.8, 7.3 and -3.
On to `CC(C)(C)NCC(O)COC(=O)c1ccncc1` (stereo not given), for which the pA2 in data set [3] amounted to 5.3.
The compound `O=C(Cc1ccccc1)NCCNCC(O)COC(=O)c1ccccc1F` (stereo not given) gave a pA2 in [3] below 6.
On the same count and under the same terms, the figure for `CC(C)NCC(O)COC(=O)c1ccc(OCc2ccccc2)cc1` (stereo not given) is below 6.
For the compound `Cc1ccccc1OCC(O)CNC(C)C` (stereo not given), the results for the pA2 in data set [3] and in data set [4] were 8.6 and 8.2, respectively. The same compound gave a Selectivity in [5] of 3.
`C=CCOc1ccccc1C(=O)OCC(O)CNC(C)C` (stereo not given): the pA2 in data set [3] is reported as 6.4; in data set [4], 6.2. In [5], this compound came in with a Selectivity of -2.
With `COc1ccc(CCNCC(O)COC(=O)c2cccc(F)c2)cc1OC` (stereo not given), the pA2 in data set [3] came to 6.4; in data set [4], 6.2. The Selectivity in data set [5] was determined as 2.
Regarding `COc1ccccc1COC(=O)C(O)CNCCc1ccc(OC)c(OC)c1` (stereo not given), the pA2 result in [3] (Cavia porcellus) was “inactive”. Besides, in [4], the pA2 is 5.
With `CC(=O)Nc1cccc(C(=O)OCC(O)CNC(C)C)c1` (stereo not given), the figures for the pA2 in data set [3] and in data set [4] were 6.1 and 6.4, respectively. The Selectivity in [5] is -2.
The matching figures for `Cc1cc([N+](=O)[O-])ccc1C(=O)OCC(O)CNC(C)(C)C` (stereo not given): 6.6, 7.3 and -5.
Turning to `COc1ccc(CCNCC(O)COC(=O)c2ccccc2Cl)cc1OC` (stereo not given), the share remaining at 18 h in data set [9] is 59%. The pA2 in data set [3] is 7.8; in [4], 7.5. Moreover, the Selectivity in data set [5] stood at 2.
The compound `C=CCOc1ccc(C(=O)OCC(O)CNC(C)(C)C)cc1` (stereo not given) showed a pA2 in [3] of 6.
As to `Cc1ccc(C(=O)OCC(O)CNC(C)C)cc1` (stereo not given), the half-life in data set [1] came out at 67 min; in [6], 10.4 min; in [2] it was 6 min. For the same compound, the pA2 in data set [3] and in [4] was 6.8 each time. The same compound showed a Selectivity in data set [5] of 1.
`CC(C)(C)NCC(O)COC(=O)c1cccc(N)c1` (stereo not given): the results for the pA2 in [3] and in [4] were 6.7 and 7.2, respectively. In addition, in [5], the Selectivity is given as -3.5.
Taken in the same sequence, the figures for `CC(C)(C)NCC(O)COC(=O)c1ccc(N)cc1` (stereo not given) were 7, 7 and 1.
Compound `COc1ccc(CCNCC(O)COC(=O)c2ccc(CO)cc2)cc1OC` (stereo not given) gave a pA2 in [3] below 5.5.
`CC(C)C(=O)NCCNCC(O)COC(=O)c1ccccc1F` (stereo not given): the pA2 in data set [3] was determined as 6.1.
For the compound `CC(C)(C)NCC(O)COC(=O)c1cccc2ccccc12` (stereo not given), the half-life in data set [1] and in data set [6] was above 180 min in each case. Moreover, the pA2 came out at 6.8 in data set [3] and 7.4 in data set [4]. In data set [5], this compound showed a Selectivity of -4.
Regarding `COc1ccc(CCNCC(O)C(=O)Oc2ccccc2)cc1OC` (stereo not given), the pA2 in data set [3] and in data set [4] was 5.9 throughout. In addition, the Selectivity in [10] came out at 1.
As for `CNC(=O)NCC(C)(C)NCC(O)COC(=O)c1ccccc1F` (stereo not given), the half-life worked out at 12 min in data set [1] and 5 min in [6]. Also, the values for the pA2 in data set [3] and in [4] were 6.5 and 8.1, respectively. This compound also had a Selectivity in data set [5] of -39.
For the compound `CC(C)NCC(O)COC(=O)c1ccc(F)cc1` (stereo not given), the half-life in data set [1] was determined as 4 min; in data set [6] it was 3 min; in [2] it was 3.5 min. Further, the pA2 turned out to be 6.6 in data set [3] and 7.3 in data set [4]. In data set [5], the Selectivity is -5.
Regarding `CC(C)(C)NCC(O)COC(=O)c1cccc(OCc2ccccc2)c1` (stereo not given), the half-life in data set [1] and in [6] was above 180 min in each case.
In data set [3], `COc1ccc(CCNCC(O)C(=O)Oc2ccccc2C)cc1OC` (stereo not given) showed a pA2 of 5.9.
Same read-out and setting: then `CNCC(O)COC(=O)c1ccc2c(c1)OCO2` (stereo not given), with 5.3.
With `CC(C)NCC(O)COC(=O)c1cccc(N)c1` (stereo not given), the half-life in data set [1] and in data set [6] was above 180 min each time. Besides, the pA2 in [3] was 6.4; in data set [4], 6.8. This compound also displayed an Inhibition in data set [7] of 80%. The Recovery time in [8] was above 60 min. Further, in data set [5], the Selectivity was -2.5.
`CC(=O)Nc1ccc(C(=O)OCC(O)CNC(C)C)cc1` (stereo not given): the pA2 in data set [3] is recorded as 5.8; in data set [4] it was 5.2. Moreover, the Selectivity in [5] amounted to 4.
Taken in the same sequence, the figures for `CC(C)NCC(O)COC(=O)c1cccc2ccccc12` (stereo not given) were 6.6, 7 and -2.5.
For the compound `CC(C)(C)NCC(O)COC(=O)c1ccc([N+](=O)[O-])cc1` (stereo not given), the half-life in data set [1] is above 180 min; in data set [6], above 180 min; in [2], 5.5 min. The pA2 in data set [3] is 6.1.
With `CC(C)(C)NCC(O)COC(=O)c1ccc(OCc2ccccc2)cc1` (stereo not given), the pA2 in data set [3] stood at 6.2.
The same measure, in the same setting: the figure for `CC(C)(C)NCC(O)COC(=O)CCCc1ccccc1` (stereo not given) is 5.3.
With `COc1ccc(CCNCC(O)COC(=O)c2ccc(N)cc2)cc1OC` (stereo not given), the pA2 stood at 6.5 in [3] and 5.7 in data set [4]. In data set [5], this compound gave a Selectivity of 6.
As to `CC(C)NCC(O)COC(=O)c1cccc(F)c1` (stereo not given), the half-life in data set [1] amounted to 52 min; in data set [6] it was 11 min; in data set [2], 8 min.
With `Cc1cc(N)ccc1C(=O)OCC(O)CNC(C)(C)C` (stereo not given), the pA2 in [3] was 7.8; in data set [4], 8.4. The compound further had a Selectivity in data set [5] of -4.
The matching figures for `CN(C)S(=O)(=O)NCC(C)(C)NCC(O)COC(=O)c1ccccc1F` (stereo not given): 7.4, 7.5 and 1.
The matching figures for `C=CCOc1cccc(C(=O)OCC(O)CNC(C)C)c1` (stereo not given): 6.8, 6.8 and 1.
In the case of `COCCOC(=O)NCC(C)(C)NCC(O)COC(=O)c1ccccc1F` (stereo not given), the pA2 in [3] and in data set [4] was 7.7 each time. The compound further came in with a Selectivity in data set [5] of 1.
With `CC(C)NCC(O)COC(=O)c1cccc([N+](=O)[O-])c1` (stereo not given), the pA2 was 6.8 in data set [3] and 7.2 in [4]. Besides, the Selectivity in data set [5] is -2.5.
As to `CC(C)(C)NCC(O)COC(=O)c1cccc([N+](=O)[O-])c1` (stereo not given), the half-life in data set [1] was 74 min; in data set [6], above 180 min. The pA2 in data set [3] is recorded as 6.8.
`CCC(C)(C)NCC(O)COC(=O)c1ccccc1F` (stereo not given): the results for the half-life in data set [1] and in data set [6] were 6 min and 12 min, respectively. Further, the pA2 in [3] is 6.7; in data set [4], 7.7. Also, the Selectivity in [5] is -5.
Regarding `CC(C)(C)NCC(O)COC(=O)Cc1ccccc1` (stereo not given), the half-life came to 16 min in [1] and 6.3 min in data set [2]. In data set [3], this compound yielded a pA2 of 5.6.
In data set [3], `CC(C)(C)NCC(O)COC(=O)C1CCCC1` (stereo not given) registered a pA2 of 5.3.
On to `Cc1ccccc1C(=O)OCC(O)CNC(C)(C)C` (stereo not given), for which the fraction remaining at 18 h in data set [9] was 100%. Further, the half-life in [1], in data set [6] and in data set [2] was above 180 min throughout. In addition, the values for the pA2 in data set [3] and in data set [4] were 7.3 and 7.9, respectively. Moreover, the Selectivity in data set [5] is recorded as -4.
Consider `CCCOc1cccc(C(=O)OCC(O)CNC(C)C)c1` (stereo not given), for which the pA2 in data set [3] is listed as 6.6.
As to `COc1ccc(CCNCC(O)COC(=O)c2ccc(C)cc2)cc1OC` (stereo not given), the pA2 in [3] turned out to be 6.6; in data set [4], 6. In [5], the Selectivity was 4.
As for `C#CC(C)(C)NCC(O)COC(=O)c1ccccc1F` (stereo not given), the half-life in data set [1] stood at 12 min; in [6] it was 7 min. For the same compound, the pA2 in data set [3] is 6.6; in data set [4], 6.7. Moreover, the Selectivity in data set [5] worked out at 1.
